This is an account of results in ChEMBL document CHEMBL2176954, “General synthesis of β-alanine-containing spider polyamine toxins and discovery of nephila polyamine toxins 1 and 8 as highly potent inhibitors of ionotropic glutamate receptors” (J Med Chem, 2012).

Common to all, as to assay type: functional, cell-based, Oocyte
Experiment [1] deals with Glutamate receptor ionotropic, NMDA 2A (Rattus norvegicus, UniProt P35439+Q00959). In words: Antagonist activity at rat glutamate N1/2A receptor expressed in Xenopus oocytes at membrane potential -60 mV by two-electrode voltage-clamp electrophysiology assay. In short, it runs like this:
(§1)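 Two-electrode voltage clamp at −60 mV on oocytes expressing the iGlu receptor subtype. Cells first received a maximally effective agonist concentration, then increasing toxin concentrations co-applied with agonist. IC50 values are means from 6 to 12 experiments, reported with 95% confidence intervals.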
For orientation: Two-electrode voltage clamp holds a large cell at a set potential and records current.

In the next experiment the target is Glutamate receptor 1 (Rattus norvegicus, UniProt P19490). In words: Antagonist activity at rat GluA1 receptor expressed in Xenopus oocytes at membrane potential -60 mV by two-electrode voltage-clamp electrophysiology assay. In short, it runs like this: as §1
In experiment [2] the target is T1, Glutamate receptor ionotropic, kainate 1 (Rattus norvegicus, UniProt P22756). The experiment in a line: Antagonist activity at rat GluK1 receptor expressed in Xenopus oocytes at membrane potential -60 mV by two-electrode voltage-clamp electrophysiology assay. In short, it runs like this:
as §1

Experiment [3] has as its target T1, Glutamate receptor ionotropic, kainate 1. In words: Antagonist activity at rat GluK1 receptor expressed in Xenopus oocytes by two-electrode voltage-clamp at membrane potential -60 to -80 mV electrophysiology assay. In short, it runs like this: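 GluK1-expressing oocytes were clamped by two-electrode voltage clamp and given a maximally effective agonist concentration, then increasing toxin concentrations plus agonist. IC50 was determined at −60 mV and at −80 mV to assess voltage dependence of block. Values at −60 mV are means of 6 to 12 experiments.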

Structures are written as SMILES.

Glutamate receptor ionotropic, NMDA 2A, sequence (Q00959 whole entry, one chain of several): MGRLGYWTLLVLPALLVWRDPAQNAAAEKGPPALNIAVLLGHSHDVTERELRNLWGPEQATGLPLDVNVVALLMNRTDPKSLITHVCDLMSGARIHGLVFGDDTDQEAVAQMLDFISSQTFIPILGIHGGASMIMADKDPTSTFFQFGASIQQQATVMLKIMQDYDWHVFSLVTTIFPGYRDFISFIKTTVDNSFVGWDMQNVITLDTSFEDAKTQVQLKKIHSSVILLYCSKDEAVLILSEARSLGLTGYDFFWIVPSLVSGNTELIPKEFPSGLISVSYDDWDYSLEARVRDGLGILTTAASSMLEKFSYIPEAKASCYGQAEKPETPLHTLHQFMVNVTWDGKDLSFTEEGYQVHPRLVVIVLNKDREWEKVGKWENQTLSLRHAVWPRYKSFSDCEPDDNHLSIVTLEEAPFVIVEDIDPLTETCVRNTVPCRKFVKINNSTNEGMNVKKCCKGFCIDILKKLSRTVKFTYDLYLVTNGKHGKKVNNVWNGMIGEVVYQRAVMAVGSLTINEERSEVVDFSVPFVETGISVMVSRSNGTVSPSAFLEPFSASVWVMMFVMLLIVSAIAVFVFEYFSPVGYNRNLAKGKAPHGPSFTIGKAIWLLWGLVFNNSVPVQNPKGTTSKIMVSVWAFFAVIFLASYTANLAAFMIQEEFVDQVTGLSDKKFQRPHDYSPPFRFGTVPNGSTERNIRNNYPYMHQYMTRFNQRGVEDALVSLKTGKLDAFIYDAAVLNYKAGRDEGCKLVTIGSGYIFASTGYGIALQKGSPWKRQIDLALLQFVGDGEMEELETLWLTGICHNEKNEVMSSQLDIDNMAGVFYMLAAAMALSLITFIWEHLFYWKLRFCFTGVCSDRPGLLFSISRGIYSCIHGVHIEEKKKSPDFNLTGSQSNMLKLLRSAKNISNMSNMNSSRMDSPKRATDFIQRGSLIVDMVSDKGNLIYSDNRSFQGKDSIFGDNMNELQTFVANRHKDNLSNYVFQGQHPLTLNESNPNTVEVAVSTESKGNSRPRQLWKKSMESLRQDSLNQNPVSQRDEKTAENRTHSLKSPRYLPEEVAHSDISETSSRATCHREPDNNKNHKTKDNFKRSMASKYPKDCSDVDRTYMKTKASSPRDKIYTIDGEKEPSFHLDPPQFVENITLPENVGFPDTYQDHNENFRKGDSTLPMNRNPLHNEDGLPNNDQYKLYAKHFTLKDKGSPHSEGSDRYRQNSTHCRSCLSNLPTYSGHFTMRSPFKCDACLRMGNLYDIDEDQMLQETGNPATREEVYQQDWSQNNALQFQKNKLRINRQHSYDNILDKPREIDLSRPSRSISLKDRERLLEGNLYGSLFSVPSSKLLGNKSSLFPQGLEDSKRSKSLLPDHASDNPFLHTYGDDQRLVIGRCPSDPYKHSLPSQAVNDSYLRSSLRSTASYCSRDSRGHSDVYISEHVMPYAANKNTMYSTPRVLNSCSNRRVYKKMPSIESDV
Glutamate receptor 1, sequence (P19490 whole entry): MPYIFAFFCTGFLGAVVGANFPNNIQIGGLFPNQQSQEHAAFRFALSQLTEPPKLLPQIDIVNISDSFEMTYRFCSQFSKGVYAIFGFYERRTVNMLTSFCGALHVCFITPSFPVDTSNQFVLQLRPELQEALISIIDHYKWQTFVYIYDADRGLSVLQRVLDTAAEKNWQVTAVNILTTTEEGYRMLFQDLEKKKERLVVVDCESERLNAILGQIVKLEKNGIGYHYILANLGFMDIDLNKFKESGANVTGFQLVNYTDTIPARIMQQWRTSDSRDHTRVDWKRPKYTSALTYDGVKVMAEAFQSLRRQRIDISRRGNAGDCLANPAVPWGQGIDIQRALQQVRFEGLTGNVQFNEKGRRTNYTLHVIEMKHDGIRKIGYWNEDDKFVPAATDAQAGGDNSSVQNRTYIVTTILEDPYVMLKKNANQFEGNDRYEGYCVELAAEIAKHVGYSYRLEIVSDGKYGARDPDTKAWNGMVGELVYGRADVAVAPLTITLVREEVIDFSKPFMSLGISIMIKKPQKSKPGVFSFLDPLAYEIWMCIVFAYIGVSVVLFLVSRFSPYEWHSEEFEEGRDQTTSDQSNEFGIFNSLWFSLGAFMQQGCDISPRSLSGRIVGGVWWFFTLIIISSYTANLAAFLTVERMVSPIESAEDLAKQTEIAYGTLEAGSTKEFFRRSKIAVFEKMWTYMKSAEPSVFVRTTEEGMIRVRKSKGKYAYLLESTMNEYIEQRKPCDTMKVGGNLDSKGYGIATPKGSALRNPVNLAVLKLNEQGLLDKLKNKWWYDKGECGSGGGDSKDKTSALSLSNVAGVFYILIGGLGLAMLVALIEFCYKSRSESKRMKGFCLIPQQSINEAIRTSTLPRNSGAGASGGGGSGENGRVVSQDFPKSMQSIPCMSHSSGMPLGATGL
T1 sequence (P22756 whole entry): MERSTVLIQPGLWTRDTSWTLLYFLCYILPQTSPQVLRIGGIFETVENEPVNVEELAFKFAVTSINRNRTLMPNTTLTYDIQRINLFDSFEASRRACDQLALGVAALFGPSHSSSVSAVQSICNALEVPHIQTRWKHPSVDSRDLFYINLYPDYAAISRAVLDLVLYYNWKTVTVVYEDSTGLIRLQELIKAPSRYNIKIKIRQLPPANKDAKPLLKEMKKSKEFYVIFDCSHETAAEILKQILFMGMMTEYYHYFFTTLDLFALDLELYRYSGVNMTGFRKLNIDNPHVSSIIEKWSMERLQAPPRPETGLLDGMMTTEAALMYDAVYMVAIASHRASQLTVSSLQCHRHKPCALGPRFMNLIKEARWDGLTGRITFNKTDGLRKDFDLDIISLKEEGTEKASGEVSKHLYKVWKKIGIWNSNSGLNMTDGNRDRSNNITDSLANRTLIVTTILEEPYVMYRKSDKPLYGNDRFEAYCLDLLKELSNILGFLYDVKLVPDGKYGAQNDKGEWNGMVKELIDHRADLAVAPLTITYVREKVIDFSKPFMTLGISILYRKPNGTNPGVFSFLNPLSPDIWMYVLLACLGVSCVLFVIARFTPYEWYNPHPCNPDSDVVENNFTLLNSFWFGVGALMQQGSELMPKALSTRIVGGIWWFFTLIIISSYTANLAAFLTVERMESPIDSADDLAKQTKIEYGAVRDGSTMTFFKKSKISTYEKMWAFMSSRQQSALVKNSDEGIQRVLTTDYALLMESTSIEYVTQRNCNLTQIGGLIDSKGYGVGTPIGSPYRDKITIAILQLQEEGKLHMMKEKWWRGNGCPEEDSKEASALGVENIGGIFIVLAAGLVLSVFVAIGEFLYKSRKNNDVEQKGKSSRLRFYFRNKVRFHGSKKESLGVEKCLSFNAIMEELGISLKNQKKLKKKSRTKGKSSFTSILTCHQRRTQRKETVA

Broadly, the IC50 is the concentration that gives 50% inhibition. A high value points to a need for much substance. With `N=C(N)NCCC[C@H](N)C(=O)NCCCNCCCNCCCCCNC(=O)[C@H](CC(N)=O)NC(=O)Cc1ccc(O)cc1O`, the results for the IC50 (in experiment [1]; at Glutamate receptor 1) were 177 nM and 135 nM, respectively.
Consider `C[C@H](NC(=O)CNC(=O)[C@@H](N)CCCNC(=N)N)C(=O)NCCCCNCCC(=O)NCCCCCNC(=O)[C@H](CC(N)=O)NC(=O)Cc1ccc(O)cc1O`, for which the IC50 in experiment [1] is greater than 10000 nM; in experiment [2] it was 2580 nM; against Glutamate receptor 1, 1080 nM.
For `NCCCNCCCCNCCC(=O)NCCCCCNC(=O)[C@H](CC(N)=O)NC(=O)Cc1c[nH]c2ccccc12`, the half-maximal inhibitory concentration (IC50) came to 150 nM in experiment [1], 0.28 nM in experiment [3], 0.82 nM in experiment [2] and 27 nM on Glutamate receptor 1.
Turning to `NCCCNCCCCNCCC(=O)NCCCCCNC(=O)[C@H](CC(N)=O)NC(=O)Cc1c[nH]c2cccc(O)c12`, the IC50 in experiment [1] is 1390 nM; in experiment [3], 0.19 nM; in experiment [2] it was 0.33 nM; against Glutamate receptor 1 it was 51 nM.
As to `NCCCNCCCCNCCC(=O)NCCCCCNC(=O)[C@H](CC(N)=O)NC(=O)Cc1ccc(O)cc1O` [JORO SPIDER TOXIN 3], the IC50 stood at 1710 nM in experiment [1], 19 nM in experiment [2] and 65 nM against Glutamate receptor 1.
In the case of `N=C(N)NCCC[C@H](N)C(=O)NCCCCNCCC(=O)NCCCCCNC(=O)[C@H](CC(N)=O)NC(=O)Cc1ccc(O)cc1O` [NEPHILA SPIDER TOXIN 3], the figures for the IC50 (in experiment [1]; in experiment [2]; at Glutamate receptor 1) were 5410 nM, 164 nM and 137 nM, respectively.
